Source: ChEMBL document CHEMBL4480397, “Discovery of a Natural-Product-Derived Preclinical Candidate for Once-Weekly Treatment of Type 2 Diabetes” (J Med Chem, 2019)
pIC50: −log10 of the molar value. Each block holds one molecule with its values, some of them ahead of it. The source made the active and inactive calls. The calls are words filed in the database; no cut-off is given here.

Experiments:
[1] = system: Mus musculus; experiment: Anti-diabetic activity in 8 hrs-fasted ICR mouse assessed as reduction in blood glucose AUC (0 to 120 mins)at 0.3 mg/kg, po pretreated for 60 mins followed by glucose challenge and measured after 120 mins post glucose challenge by OGTT relative to control; assay type: functional
Summary of the method: (§1)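 Male ICR mice (n = 10/group), fasted 8 h, dosed orally at 0.03, 0.3 or 3 mg/kg in 0.5% CMC-Na 1 h before an oral glucose load of 3 g/kg. Glucometer readings at −60, 0, 15, 30, 60, 90 and 120 min. Glucose AUC0–120 min by the trapezoidal method; one-way ANOVA with Fisher's LSD against vehicle.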

[2] = Volume of distribution at steady state in Sprague-Dawley rat at 1 mg/kg, iv by LC-MS-MS analysis; assay type: ADME, organism-based; conditions: in vivo, read-out: Vdss
[3] = Initial plasma concentration in Sprague-Dawley rat at 1 mg/kg, iv by LC-MS-MS analysis; assay type: ADME, organism-based
[4] = Clearance in Sprague-Dawley rat at 1 mg/kg, iv by LC-MS-MS analysis; assay type: ADME, organism-based; conditions: in vivo
[5] = Toxicity in ICR mouse assessed as effect on blood parameter at 30 mg/kg, po administered once daily for 14 consecutive days; assay type: organism-based; conditions: in vivo
Summary of the method: (§2)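 ICR mice dosed orally at 30 mg/kg once daily for 14 consecutive days. Endpoints were clinical signs, body weight, organ index, blood parameters and serum biochemistry, each compared with a control group.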

[6] = Cmax in ICR mouse at 2 mg/kg, po by LC-MS-MS analysis; assay type: ADME, organism-based; parameters: dose 2 mg/kg, route oral; conditions: in vivo
Summary of the method: (§3)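 Male ICR mice (n = 4/group), fasted 2 h, given a single oral dose of 2 mg/kg. Baseline blood was taken into EDTA, then samples at 1, 2, 4, 6, 8, 24, 48, 72, 96 and 120 h. Plasma was kept at -80 °C and concentrations measured by LC/MS/MS. Parameters came from noncompartmental analysis; values are means.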

[7] = Toxicity in ICR mouse assessed as effect on body weight at 30 mg/kg, po administered once daily for 14 consecutive days; assay type: organism-based; conditions: in vivo; summary of the method: as §2
[8] = system: Mus musculus; experiment: Anti-diabetic activity in 6 hrs-fasted db/db mouse assessed as reduction in blood glucose AUC (0 to 120 mins) at 10 mg/kg, po pretre at ed for 60 mins followed by glucose challenge and measured after 120 mins post glucose challenge by OGTT rel at ive to control
[9] = Toxicity in ICR mouse assessed as effect on clinical signs at 30 mg/kg, po administered once daily for 14 consecutive days; assay type: organism-based; conditions: in vivo; summary of the method: as §2
[10] = MRT (0 to infinity) in Sprague-Dawley rat at 1 mg/kg, iv by LC-MS-MS analysis; assay type: ADME, organism-based; conditions: in vivo
[11] = target: Voltage-gated inwardly rectifying potassium channel KCNH2 (Homo sapiens, UniProt Q12809); experiment: Inhibition of human ERG by patch clamp assay
Voltage-gated inwardly rectifying potassium channel KCNH2, sequence (Q12809 whole entry): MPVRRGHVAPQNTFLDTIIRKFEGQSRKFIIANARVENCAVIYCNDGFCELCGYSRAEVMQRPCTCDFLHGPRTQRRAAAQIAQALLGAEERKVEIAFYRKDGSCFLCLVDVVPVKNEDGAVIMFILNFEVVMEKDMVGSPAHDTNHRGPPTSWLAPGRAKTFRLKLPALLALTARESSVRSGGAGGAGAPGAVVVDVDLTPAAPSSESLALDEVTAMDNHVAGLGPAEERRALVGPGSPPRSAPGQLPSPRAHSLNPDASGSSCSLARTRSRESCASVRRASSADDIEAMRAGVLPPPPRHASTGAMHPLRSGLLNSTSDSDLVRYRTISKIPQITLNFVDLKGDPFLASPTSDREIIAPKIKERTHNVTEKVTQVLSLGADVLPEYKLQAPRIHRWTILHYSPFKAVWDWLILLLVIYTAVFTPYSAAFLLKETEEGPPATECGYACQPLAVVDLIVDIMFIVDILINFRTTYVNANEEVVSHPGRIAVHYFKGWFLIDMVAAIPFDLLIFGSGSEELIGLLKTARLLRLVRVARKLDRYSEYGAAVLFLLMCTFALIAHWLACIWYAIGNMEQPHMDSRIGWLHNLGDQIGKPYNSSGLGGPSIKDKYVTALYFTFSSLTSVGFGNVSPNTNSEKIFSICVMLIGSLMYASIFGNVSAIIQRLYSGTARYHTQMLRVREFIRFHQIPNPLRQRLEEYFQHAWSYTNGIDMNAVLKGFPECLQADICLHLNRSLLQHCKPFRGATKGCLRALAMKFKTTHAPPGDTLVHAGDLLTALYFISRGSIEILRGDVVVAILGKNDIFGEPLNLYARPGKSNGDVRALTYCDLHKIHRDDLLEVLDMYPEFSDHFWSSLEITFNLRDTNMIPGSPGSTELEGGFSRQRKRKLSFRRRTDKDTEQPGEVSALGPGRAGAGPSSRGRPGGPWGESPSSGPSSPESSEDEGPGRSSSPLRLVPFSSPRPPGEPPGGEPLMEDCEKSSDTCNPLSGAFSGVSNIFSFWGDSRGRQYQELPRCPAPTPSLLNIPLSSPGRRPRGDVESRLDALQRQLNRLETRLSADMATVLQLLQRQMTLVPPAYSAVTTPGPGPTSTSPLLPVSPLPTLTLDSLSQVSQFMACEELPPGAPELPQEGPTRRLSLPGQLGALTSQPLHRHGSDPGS

[12] = system: Mus musculus; experiment: Anti-diabetic activity in mouse assessed as inhibition of DPP4 in plasma at 3 mg/kg, po administered as single dose pretreated for 60 mins followed by glucose challenge and measured over 168 hrs post dose
[13] = Tmax in ICR mouse at 2 mg/kg, po by LC-MS-MS analysis; assay type: ADME, organism-based; conditions: in vivo; summary of the method: as §3
[14] = system: Mus musculus; experiment: Anti-diabetic activity in ICR mouse assessed as inhibition of DPP4 in plasma at 3 mg/kg, po administered as single dose using Gly-Pro-AMC as substrate and measured after 7 days post dose by fluorometric assay relative to control; assay type: functional
Summary of the method: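 Male ICR mice (n = 10/group), fasted 2 h, given single oral doses of 0.03–3 mg/kg in 0.5% CMC-Na, with pre-dose baseline blood. Blood was drawn at 1–168 h. […] DPP-4 was read continuously for 5 min at 37 °C with 10 µM Gly-Pro-AMC in 100 mM HEPES pH 7.5 containing 0.1 mg/mL BSA (ex 360/em 460 nm). % activity is the treated rate over each animal's own baseline rate.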

[15] = Toxicity in db/db mouse assessed as induction of distress signs at 3 to 10 mg/kg, po dosed once weekly for 8 weeks; assay type: organism-based; conditions: in vivo, 1344 h
[16] = Toxicity in db/db mouse assessed as induction of discomfort signs at 3 to 10 mg/kg, po dosed once weekly for 8 weeks; assay type: organism-based; conditions: in vivo, 1344 h
[17] = system: Mus musculus; experiment: Anti-diabetic activity in db/db mouse assessed as increase in glucose tolerance at 10 mg/kg, po dosed once weekly for 8 weeks by OGTT; assay type: functional, organism-based
[18] = Cmax in Sprague-Dawley rat at 1 mg/kg, iv by LC-MS-MS analysis; assay type: ADME, organism-based; parameters: dose 1 mg/kg, route intravenous; conditions: in vivo
[19] = AUCt in ICR mouse at 2 mg/kg, po by LC-MS-MS analysis; assay type: ADME, organism-based; conditions: in vivo; summary of the method: as §3
[20] = MRT (0 to infinity) in ICR mouse at 2 mg/kg, po by LC-MS-MS analysis; assay type: ADME, organism-based; conditions: in vivo; summary of the method: as §3
[21] = system: Mus musculus; experiment: Anti-diabetic activity in db/db mouse assessed as reduction in fasting blood glucose at 10 mg/kg, po dosed once weekly for 8 weeks; assay type: functional; parameters: scale not given: the % may be the effect or the level left
[22] = Terminal half life in ICR mouse at 2 mg/kg, po by LC-MS-MS analysis; assay type: ADME, organism-based; conditions: in vivo, read-out: beta t1/2 (converted); summary of the method: as §3
[23] = system: Rattus norvegicus; experiment: Initial plasma concentration in Sprague-Dawley rat at 2 mg/kg, po by LC-MS-MS analysis; assay type: ADME, organism-based; conditions: in vivo
[24] = Plasma concentration in Sprague-Dawley rat at 2 mg/kg, po by LC-MS-MS analysis; assay type: ADME, organism-based; conditions: in vivo
[25] = system: Mus musculus; experiment: Anti-diabetic activity in 8 hrs-fasted ICR mouse assessed as reduction in blood glucose AUC (0 to 120 mins) at 3 mg/kg, po pretre at ed for 60 mins followed by glucose challenge and measured after 120 mins post glucose challenge by OGTT rel at ive to control; assay type: functional; summary of the method: as §1
[26] = system: Mus musculus; experiment: Anti-diabetic activity in 8 hrs-fasted ICR mouse assessed as increase in insulin levels at 3 mg/kg, po pretreated for 60 mins followed by glucose challenge by OGTT; assay type: functional, organism-based
Summary of the method: (§4)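 Male ICR mice (n = 10/group), fasted 8 h, dosed orally at 0.3, 1 or 3 mg/kg 1 h before oral glucose at 3 g/kg. Blood was collected at 0, 5 and 10 min into tubes with valine pyrrolidide and EDTA. Active GLP-1[7-36 amide] and insulin measured by kit. Two-way ANOVA with Fisher's LSD against vehicle.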

[27] = Tmax in Sprague-Dawley rat at 2 mg/kg, po by LC-MS-MS analysis; assay type: ADME, organism-based; conditions: in vivo
[28] = system: Mus musculus; experiment: Anti-diabetic activity in db/db mouse assessed as HbA1c levels at 10 mg/kg, po dosed once weekly for 8 weeks; assay type: functional
[29] = system: Mus musculus; experiment: Initial plasma concentration in ICR mouse at 2 mg/kg, po by LC-MS-MS analysis; assay type: ADME, organism-based; conditions: in vivo; summary of the method: as §3
[30] = Cmax in Sprague-Dawley rat at 2 mg/kg, po by LC-MS-MS analysis; assay type: ADME, organism-based; parameters: dose 2 mg/kg, route oral; conditions: in vivo
[31] = Toxicity in ICR mouse assessed as effect on organ index at 30 mg/kg, po administered once daily for 14 consecutive days; assay type: organism-based; conditions: in vivo; summary of the method: as §2
[32] = Terminal half life in Sprague-Dawley rat at 1 mg/kg, iv by LC-MS-MS analysis; assay type: ADME, organism-based; conditions: in vivo, read-out: beta t1/2 (converted)
[33] = AUC (0 to infinity) in ICR mouse at 2 mg/kg, po by LC-MS-MS analysis; assay type: ADME, organism-based; parameters: dose 2 mg/kg, route oral, time infinity; conditions: in vivo; summary of the method: as §3
[34] = Oral bioavailability in Sprague-Dawley rat at 2 mg/kg after 24 hrs by LC-MS-MS analysis; assay type: ADME, organism-based; conditions: in vivo
[35] = Toxicity in ICR mouse assessed at 300 mg/kg, po administered as single dose; assay type: organism-based; conditions: in vivo
Summary of the method: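 ICR mice given a single oral dose of 300 mg/kg to assess acute toxicity.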

[36] = AUCt in Sprague-Dawley rat at 2 mg/kg, po by LC-MS-MS analysis; assay type: ADME, organism-based; conditions: in vivo
[37] = system: Mus musculus; experiment: Anti-diabetic activity in db/db mouse assessed as reduction in fasting blood glucose at 3 mg/kg, po dosed once weekly for 8 weeks; assay type: functional; parameters: scale not given: the % may be the effect or the level left
[38] = AUCt in Sprague-Dawley rat at 1 mg/kg, iv by LC-MS-MS analysis; assay type: ADME, organism-based; conditions: in vivo
[39] = Toxicity in db/db mouse assessed as induction of abnormal weight gain at 3 to 10 mg/kg, po dosed once weekly for 8 weeks; assay type: organism-based; conditions: in vivo, 1344 h
[40] = Plasma concentration in Sprague-Dawley rat at 2 mg/kg, po after 24 hrs by LC-MS-MS analysis; assay type: ADME, organism-based; conditions: in vivo
[41] = Toxicity in ICR mouse assessed as effect on serum biochemical parameters at 30 mg/kg, po administered once daily for 14 consecutive days; assay type: organism-based; conditions: in vivo; summary of the method: as §2
[42] = AUC (0 to infinity) in Sprague-Dawley rat at 1 mg/kg, iv by LC-MS-MS analysis; assay type: ADME, organism-based; parameters: dose 1 mg/kg, route intravenous, time infinity; conditions: in vivo
[43] = system: Mus musculus; experiment: Anti-diabetic activity in db/db mouse assessed as increase in glucose-induced insulin secretion at 10 mg/kg, po dosed once weekly for 8 weeks pretreated for 60 mins followed by glucose challenge and measured after 120 mins post glucose challenge by OGTT relative to control; assay type: functional
[44] = system: Mus musculus; experiment: Anti-diabetic activity in 6 h-fasted db/db mouse assessed as inhibition of DPP4 in plasma at 10 mg/kg, po administered as single dose pretreated for 60 mins followed by glucose challenge and measured after 120 mins post glucose challenge by OGTT; assay type: functional, organism-based
[45] = system: Mus musculus; experiment: Anti-diabetic activity in 8 hrs-fasted ICR mouse assessed as increase in GLP1 levels at 1 mg/kg, po pretreated for 60 mins followed by glucose challenge and measured 5 to 10 mins post glucose challenge by OGTT relative to control; assay type: functional; summary of the method: as §4
[46] = system: Mus musculus; experiment: Anti-diabetic activity in 8 hrs-fasted ICR mouse assessed as increase in insulin levels at 1 mg/kg, po pretreated for 60 mins followed by glucose challenge by OGTT; assay type: functional, organism-based; summary of the method: as §4

- Vd [2]: 2.07 L/kg
- C0 [3]: 2010 ng/mL
- clearance [4]: 1.1 mL/min/kg
- Cmax [6]: 1770 ng/mL
- MRT inf [10]: 15.9 h
- Tmax [13]: 10.2 h
- Cmax [18]: 2010 ng/mL
- AUC(0-t) [19]: 82000 ng·h/mL
- MRT inf [20]: 40.7 h
- half-life [22]: 25.3 h
- C0 [23]: 1387.47 ng/mL
- Drug uptake [24]: Active
- Tmax [27]: 6.67 h
- C0 [29]: 1773.37 ng/mL
- Cmax [30]: 1390 ng/mL
- half-life [32]: 11.9 h
- AUC(0-inf) [33]: 85600 ng·h/mL
- bioavailability [34]: 98.5%
- AUC(0-t) [36]: 23200 ng·h/mL
- AUC(0-t) [38]: 11800 ng·h/mL
- Drug uptake [40]: Active
- AUC(0-inf) [42]: 15400 ng·h/mL
Compound: COc1cc2c3c(ccc2cc1C#N)O[C@H](c1cc(F)c(F)cc1F)[C@@H](N)C3
- inhibition in vivo at 0.3 mg/kg [1]: 16.4%
- Activity [5]: Non-Toxic
- Activity [7]: Non-Toxic
- inhibition in vivo at 10 mg/kg [8]: 18.3%
- Activity [9]: Non-Toxic
- pIC50 [11]: < 4.40
- inhibition in vivo at 3 mg/kg [12]: > 80%
- inhibition in vivo at 3 mg/kg ([14]; 168 h): ≤ 80%
- Activity [15]: Non-Toxic
- Activity [16]: Non-Toxic
- Activity [17]: Active
- Activity [21]: 33.1%
- inhibition in vivo at 3 mg/kg [25]: 27.2%
- Activity [26]: Active
- Activity [28]: 3.56%
- Activity [31]: Non-Toxic
- Activity [35]: Non-Toxic
- Activity [37]: 24.7%
- Activity [39]: Non-Toxic
- Activity [41]: Non-Toxic

Compound: Cn1c(=O)cc(N2CCC[C@@H](N)C2)n(Cc2cc(F)ccc2C#N)c1=O [TRELAGLIPTIN]
- inhibition in vivo at 10 mg/kg [8]: 19.3%
- Activity [17]: Active
- Activity [21]: 16.8%
- Activity [28]: Active
- fold change (FC) [43]: 1.7
- inhibition [44]: Active

Compound: CS(=O)(=O)n1cc2c(n1)CN([C@H]1CO[C@H](c3cc(F)ccc3F)[C@@H](N)C1)C2 [OMARIGLIPTIN]
- inhibition in vivo at 0.3 mg/kg [1]: 14.6%
- fold change (FC) [45]: 1.6 - 1.7
- inhibition in vivo at 10 mg/kg [8]: 8.3%
- Activity [46]: Active
- inhibition [14]: Active
- Activity [17]: Active
- Activity [21]: 26.6%
- inhibition in vivo at 3 mg/kg [25]: 22.1%
- Activity [28]: Active
- fold change (FC) [43]: 1.8
- inhibition [44]: Active
